In one series the test system is Cynomolgus monkey. The series can be described thus: Prodrug conversion in cynomolgus monkey assessed as AUC (0 to 24 hrs) of 4-Fluoro-6-((6-methyl-1H-indazol-5-yl)methyl)-8-(2-oxo-1,2-dihydropyridin-3-yl)-6H-furo[2,3-e]indole-7-carboxylic acid level at 3 mg/kg, po. Details: time < 24 hr, dose 3 mg/kg, route oral; call rule not given here. As to conditions: in vivo. The format is ADME, organism-based, Macaca fascicularis.

For series [1], the system named is Rattus norvegicus. The series can be described thus: Prodrug conversion in Sprague-Dawley rat assessed as AUC (0 to 24 hrs) of 4-Fluoro-6-((6-methyl-1H-indazol-5-yl)methyl)-8-(2-oxo-1,2-dihydropyridin-3-yl)-6H-furo[2,3-e]indole-7-carboxylic acid level at 10 mg/kg, po. Details: time < 24 hr, dose 10 mg/kg, route oral. Conditions: in vivo. The format is ADME, organism-based. The method in brief:
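Dimethylaminoethyl ester prodrugs were dosed orally to rats at 10 mg/kg in 0.4% methylcellulose.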

Another series relates to Hepatitis C virus. The series can be described thus: Antiviral activity against HCV1b assessed as inhibition of viral replication. The format is functional, organism-based, Hepacivirus hominis. Conditions: genotype 1b. Put shortly: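 In the cell-based HCV replicon assay, viral RNA levels were measured. EC50 is the concentration giving a 50% reduction in replicon RNA.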

Series [2] is described as follows: Inhibition of HCV1b NS5B polymerase. More on the design: species or system Hepatitis C virus subtype 1b.
For series [3], the system named is Liver microsome. The series can be described thus: Drug metabolism in human liver microsomes assessed as formation of 2-((R)-2-((S)-4-amino-4-carboxybutanamido)-3-(carboxymethylamino)-3-oxopropylthio)-6-(2,5-difluorobenzyl)-3-hydroxy-8-(2-oxo-1,2-dihydropyridin-3-yl)-3,6-dihydro-2H-furo[2,3-e]indole-7-carboxylic acid in presence of glutathione. The format is ADME.

Series [4] concerns Liver microsome. Put plainly: Drug metabolism in human liver microsomes assessed as formation of 6-(2,5-difluorobenzyl)-3-hydroxy-2-(methoxyamino)-8-(2-oxo-1,2-dihydropyridin-3-yl)-3,6-dihydro-2H-furo[2,3-e]indole-7-carboxylic acid in presence of NH2OCH3. In kind it is ADME. (Liver microsomes are vesicles of endoplasmic reticulum, rich in cytochrome P450 enzymes.)
Series [5] concerns Liver microsome. Put plainly: Drug metabolism in human liver microsomes assessed as formation of 3-(2,5-Difluoro-benzyl)-1-(2-oxo-1,2-dihydro-pyridin-3-yl)-5b,6a-dihydro-3H-6,7-dioxa-3-aza-cyclopropa[b]-as-indacene-2-carboxylic acid. In kind it is ADME.
The test system of series [6] is Liver microsome. Put plainly: Drug metabolism in human liver microsomes assessed as formation of 6-(2,5-difluorobenzyl)-2,3-dihydroxy-8-(2-oxo-1,2-dihydropyridin-3-yl)-3,6-dihydro-2H-furo[2,3-e]indole-7-carboxylic acid in presence of water. The format is ADME.
Series [7] deals with Liver microsome. Put plainly: Drug metabolism in human liver microsomes assessed as formation of 8-(1H-pyrrol-2-yl)-6H-furo[2,3-e]indole-7-carboxylic acid. The format is ADME.
Series [8] relates to Rattus norvegicus. The series can be described thus: Prodrug conversion in Sprague-Dawley rat assessed as AUC (0 to 6 hrs) of 6-((6-Chloro-1H-benzo[d]imidazol-5-yl)methyl)-4-fluoro-8-(2-oxo-1,2-dihydropyridin-3-yl)-6H-furo[2,3-e]indole-7-carboxylic acid level at 10 mg/kg, po. As to conditions: in vivo. Details: time < 6 hr, dose 10 mg/kg, route oral. The format is ADME, organism-based. Put shortly:
(§1)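 Sprague Dawley rats received esters orally at 10 mg/kg in 0.4% methylcellulose, given as trifluoroacetate salts. Plasma levels of both the intact ester prodrug and the acid metabolite were measured. AUC was integrated over 0–6 h after dosing.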

Series [9] relates to Rattus norvegicus. The series can be described thus: Prodrug conversion in Sprague-Dawley rat assessed as AUC (0 to 6 hrs) of parent compound level at 10 mg/kg, po. In kind it is ADME, organism-based. More on the design: time < 6 hr, dose 10 mg/kg, route oral. Conditions: in vivo. Put shortly:
as §1

A short description of series [10]: AUC (0 to 6 hrs) in cynomolgus monkey at 3 mg/kg, po. The format is ADME, organism-based, Macaca fascicularis. More on the design: time < 6 hr, dose 3 mg/kg, route oral. As to conditions: plasma.
A short description of series [11]: AUC (0 to 6 hrs) in Sprague-Dawley rat at 10 mg/kg, po. Conditions: plasma. More on the design: time < 6 hr, dose 10 mg/kg, route oral. The format is ADME, organism-based. Put shortly: as §1

The structures appear in SMILES notation.

On to `Cc1cc2[nH]ncc2cc1Cn1c(C(=O)OCCN(C)C)c(-c2ccc[nH]c2=O)c2c3occc3c(F)cc21.O=C(O)C(F)(F)F`, for which the AUC (commonly concentration integrated over time) with Cynomolgus monkey worked out at 10.7 µM·h; in the series on Rattus norvegicus [1] it was 79 µM·h. For the same compound, in the series on Hepatitis C virus, the concentration for a half-maximal effect (EC50) (usually the concentration at which the effect is half-maximal) turned out to be 2 nM.
As to `O=C(O)c1c(-c2ccc[nH]c2=O)c2c3occc3ccc2n1Cc1cc(F)ccc1F`, the concentration for a half-maximal effect (EC50) in the series with Hepatitis C virus worked out at 160 nM. In addition, half-maximal inhibition in series [2] (IC50) required 31 nM. Besides, the Drug metabolism entry with Liver microsome [3], in the series on Liver microsome [4], with Liver microsome [5], in the series with Liver microsome [6] and with Liver microsome [7] was “Active” each time.
Turning to `O=C(O)c1c(-c2ccc[nH]c2=O)c2c3occc3cc(F)c2n1Cc1cc(F)ccc1F`, the EC50 in the series on Hepatitis C virus turned out to be 2600 nM. The IC50 (usually the concentration at which inhibition is half-maximal) in [2] amounted to 17 nM.
Regarding `COCCOC(=O)c1c(-c2ccc[nH]c2=O)c2c3occc3c(F)cc2n1Cc1cc2[nH]cnc2cc1Cl`, the area under the curve (AUC) was 1.1 µM·h in the series with Rattus norvegicus [8] and 0.2 µM·h in the series with Rattus norvegicus [9].
On to `CCOC(=O)c1c(-c2ccc[nH]c2=O)c2c3occc3c(F)cc2n1Cc1cc2[nH]cnc2cc1Cl`, for which the area under the curve (AUC) in the series on Rattus norvegicus [9] came to 0.1 µM·h.
`O=C(O)c1c(-c2ccc[nH]c2=O)c2c3occc3c(F)cc2n1Cc1cc2cn[nH]c2cc1F`: the results for the exposure AUC(0-t) at 6 h in series [10] and in [11] were 1 µM·h and 9.3 µM·h, respectively. For the same compound, in the series with Hepatitis C virus, the concentration giving a half-maximal response (EC50) worked out at 4 nM. The compound further gave an IC50 in [2] of 3 nM.
Consider `O=C(O)c1c(-c2ccc[nH]c2=O)c2c3occc3c(F)cc2n1Cc1cc2c(=O)cc[nH]c2cc1F`, for which the EC50 with Hepatitis C virus was found to be 7 nM. Further, inhibition in series [2] was half-maximal at 3 nM (IC50).
As for `O=C(O)c1c(-c2ccc[nH]c2=O)c2c3occc3c(F)cc2n1Cc1cc2[nH]cnc2cc1Cl`, in series [11], the area under the curve AUC(0-t) (in general, exposure summed from dosing to a finite time, without extrapolation to infinity) at 6 h amounted to 1.2 µM·h. For the same compound, the EC50 in the series on Hepatitis C virus was 8 nM. The compound further yielded a 50% inhibitory concentration (IC50) in series [2] of 6 nM.
The compound `Cn1nc(N)c2cc(Cn3c(C(=O)O)c(-c4ccc[nH]c4=O)c4c5occc5c(F)cc43)c(F)cc21` returned an AUC(0-t) at 6 h in series [11] of 7.2 µM·h. Also, the half-maximal effective concentration (EC50) in the series on Hepatitis C virus worked out at 20 nM. Besides, in series [2], the 50% inhibitory concentration (IC50) was 6 nM.
`O=C(O)c1c(-c2ccc[nH]c2=O)c2c3occc3c(F)cc2n1Cc1ccc2nc[nH]c2c1` had an area under the curve AUC(0-t) at 6 h in [11] of 9.3 µM·h. For the same compound, the EC50 with Hepatitis C virus amounted to 30 nM. The same compound returned a concentration for half-maximal inhibition (IC50) in series [2] of 5 nM.
The corresponding values for `Nc1n[nH]c2cc(F)c(Cn3c(C(=O)O)c(-c4ccc[nH]c4=O)c4c5occc5c(F)cc43)cc12` are 2.1 µM·h, 3 nM and 4 nM.
For `Nc1cc(Cn2c(C(=O)O)c(-c3ccc[nH]c3=O)c3c4occc4c(F)cc32)c2ccccc2n1`, the results for the exposure AUC(0-t) at 6 h in series [10] and in series [11] were 0.4 µM·h and 24 µM·h, respectively. The EC50 with Hepatitis C virus was determined as 6 nM. In [2], this compound gave a 50% inhibitory concentration (IC50) of 4 nM.
For the compound `CC(OC(=O)c1c(-c2ccc[nH]c2=O)c2c3occc3c(F)cc2n1Cc1cc2[nH]cnc2cc1Cl)c1ccccc1` (centres undefined), the AUC with Rattus norvegicus [8] is 0.2 µM·h; in the series with Rattus norvegicus [9], 0.3 µM·h.

For the origin of these results see ChEMBL document CHEMBL3098025, “Optimization of potency and pharmacokinetics of tricyclic indole derived inhibitors of HCV NS5B polymerase. Identification of ester prodrugs with improved oral pharmacokinetics” (Bioorg Med Chem, 2014).
